Holding throughout (assay type): functional, cell-based
One assay concerns MCF7. Description: Antiproliferative activity against human MCF7 cells after 3 days by sulforhodamine B assay. The conditions noted are these: MCF7, 72 h. The procedure, abridged:
(§1)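 Cells from a university core cell-culture facility, grown in DMEM with 10% heat-inactivated FBS, penicillin-streptomycin and 2 mM L-glutamine at 37 °C, 5% CO2, 90% humidity. Seeded at 1 × 10^4 cells/cm2 in quadruplicate, treated after 24 h with increasing concentrations. Fixed in cold 10% TCA, stained with 0.4% sulforhodamine in 1% HOAc, solubilized in 10 mM Tris pH 10.5, OD 492 nm. IC50 by linear interpolation of semilog curves; mean ± SEM, four determinations.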

The subject of a further assay is T84. The assay can be described thus: Antiproliferative activity against human T84 cells after 3 days by sulforhodamine B assay. The conditions noted are these: T84, 72 h. The procedure, abridged:
as §1

In another assay the test system is A549. The assay can be described thus: Antiproliferative activity against human A549 cells after 3 days by sulforhodamine B assay. The conditions noted are these: A549, 72 h. In a few lines:
as §1

As for `CC(=O)OC[C@H]1C2=C(C(=O)C(Br)=C(C(C)C)C2=O)[C@@]2(C)CCC[C@@](C)(COC(C)=O)[C@H]12`, the IC50 worked out at 1.8 µM in the assay on MCF7, 1.6 µM with T84 and 1.1 µM with A549.

Regarding `CC(C)C1=C(O)C(=O)C2=C(C1=O)[C@H](CO)[C@H]1C(C)(C)CCC[C@]21C`, the IC50 amounted to 39.9 µM in the assay with MCF7, 35.3 µM in the assay with T84 and 43.6 µM with A549.

With `CC(=O)OC[C@H]1C2=C(C(=O)C=C(C(C)C)C2=O)[C@@]2(C)CCCC(C)(C)[C@H]12`, the IC50 with MCF7 turned out to be 13.6 µM; in the assay on T84, 28.8 µM; in the assay on A549, 21.1 µM.

Regarding `COC(=O)[C@]1(C)CCC[C@]2(C)C3=C(C(=O)C(C(C)C)=C(OC)C3=O)[C@H](CO)[C@@H]12`, the IC50 is 10 µM in the assay with MCF7, 31.4 µM in the assay on T84 and 22.9 µM with A549.

In the case of `C=C1C2=C(C(=O)C(OC)=C(C(C)C)C2=O)[C@@]2(C)CCCC(C)(C)C12O` (some centres undefined), the IC50 in the assay on MCF7 was 12.6 µM; with T84, 24.9 µM; in the assay with A549, 23.8 µM.

Consider `CC(C)C1=C(Br)C(=O)C2=C(C[C@H]3C(C)(C)CCC[C@]23C)C1=O`, for which the IC50 in the assay on MCF7 was 2.2 µM; in the assay on T84 it was 3.2 µM; with A549 it was 11.8 µM.

As to `C=C1C2=C(C(=O)C(OC)=C(C(C)C)C2=O)[C@@]2(C)CCC[C@@](C)(C(=O)OC)[C@H]12`, the IC50 was determined as 17 µM in the assay on MCF7, 15.7 µM in the assay on T84 and 19.7 µM with A549.

On to `CC(C)C1=C(O)C(=O)[C@]23O[C@@]2(C1=O)[C@H](CO)[C@H]1C(C)(C)CCC[C@@]13C`, for which the values for the IC50 in the assay on MCF7, with T84 and with A549 were 17.1 µM, 17.1 µM and 19.2 µM, respectively.

Consider `CC(C)C1=C(Br)C(=O)C2=C(C=C3C(C)(C)CCC[C@@]32C)C1=O`, for which the IC50 in the assay on MCF7 is 3.2 µM; in the assay on T84 it was 6.2 µM; with A549, 22.1 µM.

Turning to `COC(=O)[C@]1(C)CCC[C@]2(C)C3=C(C(=O)C(C(C)C)=C(O)C3=O)[C@H](CO)[C@@H]12`, the figures for the IC50 in the assay with MCF7, in the assay with T84 and in the assay with A549 were 32.1 µM, 23.2 µM and 8.6 µM, respectively.

Regarding `CC(=O)OC[C@H]1c2c(O)c(C(C)C)cc(O)c2[C@@]2(C)CCCC(C)(C)[C@H]12`, the IC50 turned out to be 36.1 µM in the assay on MCF7, 25 µM in the assay with T84 and 19.4 µM in the assay on A549.

For the molecule `CC(C)C1=CC(=O)C2=C(C=C3C(C)(C)CCC[C@@]32C)C1=O`, the IC50 with MCF7 came out at 7.1 µM; with T84 it was 8.6 µM; in the assay on A549 it was 15 µM.

With `CC(C)C1=CC(=O)C2=C(C1=O)[C@H](CO)[C@H]1C(C)(C)CCC[C@]21C`, the results for the IC50 with MCF7, in the assay with T84 and in the assay on A549 were 15.7 µM, 18 µM and 12.5 µM, respectively.

Turning to `COC(=O)[C@]1(C)CCC[C@]2(C)C3=C(C(=O)C(C(C)C)=C(OC)C3=O)[C@H](C=O)[C@@H]12`, the IC50 in the assay on MCF7 worked out at 11.4 µM; in the assay with T84, 12.8 µM; in the assay on A549 it was 12.1 µM.

Regarding `CC(=O)OC[C@H]1C2=C(C(=O)C(Br)=C(C(C)C)C2=O)[C@@]2(C)CCCC(C)(C)[C@H]12`, the figures for the IC50 in the assay with MCF7, with T84 and with A549 were 4 µM, 29.5 µM and 29.7 µM, respectively.

Turning to `C=C1C2=C(C(=O)C(OC)=C(C(C)C)C2=O)[C@@]2(C)CCCC(C)(C)[C@H]12`, the IC50 in the assay with MCF7 was 12.4 µM; in the assay on T84, 32.3 µM; in the assay on A549 it was 30.9 µM.

Take `COC(=O)[C@]1(C)CCC[C@]2(C)C3=C(C(=O)C(C(C)C)=C(Br)C3=O)[C@H](COC(C)=O)[C@@H]12`: the IC50 in the assay on MCF7 came to 2.4 µM; in the assay with T84, 2.9 µM; in the assay on A549, 2.4 µM.

As for `C=C1[C@H]2C(C)(C)CCC[C@]2(C)C2(O)C(=O)C(OC)=C(C(C)C)C(=O)C12O` (some centres undefined), the IC50 with MCF7 was determined as 36.4 µM; in the assay with T84 it was 36.3 µM; in the assay on A549 it was 27.2 µM.

As for `C=C1C2=C(C(=O)C(Br)=C(C(C)C)C2=O)[C@@]2(C)CCCC(C)(C)[C@H]12`, the IC50 is 1.3 µM in the assay on MCF7 and 9.6 µM with T84.

Take `CC(C)C1=CC(=O)C2=C(C[C@H]3C(C)(C)CCC[C@]23C)C1=O`: the IC50 in the assay on MCF7 was determined as 16.1 µM; in the assay with T84 it was 6 µM; in the assay on A549 it was 30.3 µM.

With `C=C1C2=C(C(=O)C(Br)=C(C(C)C)C2=O)[C@@]2(C)CCCC(C)(C)C12O` (some centres undefined), the IC50 was determined as 1 µM with MCF7, 5.2 µM in the assay on T84 and 1.5 µM in the assay on A549.

As for `CC(C)C1=C(Br)C(=O)C2=C(C1=O)[C@H](CO)[C@H]1C(C)(C)CCC[C@]21C`, the IC50 in the assay on MCF7 stood at 2.1 µM; in the assay with T84, 6.7 µM; with A549 it was 12.2 µM.

`COC1=C(C(C)C)C(=O)C2=C(C1=O)[C@@]1(C)CCCC(C)(C)[C@@H]1C2` [TAIWANIAQUINONE G]: the IC50 in the assay on MCF7 worked out at 16.8 µM; with T84, 14.1 µM; with A549, 30.5 µM.

Consider `COC1=C(C(C)C)C(=O)C2=C(C1=O)[C@@]1(C)CCCC(C)(C)[C@@H]1[C@H]2C=O` [TAIWANIAQUINONE], for which the figures for the IC50 in the assay with MCF7, with T84 and in the assay on A549 were 15.4 µM, 11.9 µM and 10.1 µM, respectively.

As for `CC(C)C1=C(O)C(=O)C2=C(C1=O)[C@H](C=O)[C@H]1C(C)(C)CCC[C@]21C` [TAIWANIQUINONE A], the IC50 in the assay with MCF7 was 28.6 µM; in the assay with T84 it was 30.9 µM; in the assay with A549, 25.1 µM.

These data come from ChEMBL document CHEMBL4038267, “Antiproliferative Activity of Natural Taiwaniaquinoids and Related Compounds” (J Nat Prod, 2017).
